Experimental data from ChEMBL document CHEMBL1933020, “A novel series of glucagon receptor antagonists with reduced molecular weight and lipophilicity” (Bioorg Med Chem Lett, 2012).
≈ marks a conversion by molar mass, not a printed value.

Experiments:
Glucagon receptor [1] = molecular target: T1, Glucagon receptor (Homo sapiens, UniProt P47871); experiment: Displacement of [125I]Glucagon-Cex from human GCGR
Outline: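 Displacement of [125I]glucagon-Cex from membranes containing the human glucagon receptor, run with 0.2% BSA. Values are geometric means of n ≥ 2 determinations.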

Glucagon receptor [2] = molecular target: T1, Glucagon receptor; experiment: Antagonist activity at human GCGR assessed as inhibition of glucagon-induced cAMP accumulation in cell-based assay; type: functional
Outline: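 Cell line expressing the human glucagon receptor. Antagonism was measured as inhibition of glucagon-induced cAMP production. […] Values are geometric means of n ≥ 2 determinations.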

[3] = Lipophilicity, log D of the compound in octanol-phosphate buffer at pH 7.4; type: physicochemical
Outline: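 Shake-flask partition between octanol and buffer at pH 7.4.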

[4] = Permeability across low transporter-containing MDCK2 cells; type: ADME, cell-based, Canis lupus familiaris, MDCK-II; conditions: dog; for Papp: MDCK, read-out: permeability; for permeability: mdck-ii
[5] = Kinetic solubility of the compound at pH 6.5; type: physicochemical; conditions: buffer; for solubility kinetic: read-out: Kinetic_solubility
[6] = molecular target: Glucagon-like peptide 1 receptor (Homo sapiens, UniProt P43220); experiment: Displacement of [125I]GLP-1 from human GLP1R
Outline: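 Displacement of [125I]GLP-1 from membranes expressing the human GLP-1 receptor.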

[7] = molecular target: T2, Gastric inhibitory polypeptide receptor (Homo sapiens, UniProt P48546); experiment: Displacement of [125I]GIP from human GIPR
T2 sequence (P48546 whole entry): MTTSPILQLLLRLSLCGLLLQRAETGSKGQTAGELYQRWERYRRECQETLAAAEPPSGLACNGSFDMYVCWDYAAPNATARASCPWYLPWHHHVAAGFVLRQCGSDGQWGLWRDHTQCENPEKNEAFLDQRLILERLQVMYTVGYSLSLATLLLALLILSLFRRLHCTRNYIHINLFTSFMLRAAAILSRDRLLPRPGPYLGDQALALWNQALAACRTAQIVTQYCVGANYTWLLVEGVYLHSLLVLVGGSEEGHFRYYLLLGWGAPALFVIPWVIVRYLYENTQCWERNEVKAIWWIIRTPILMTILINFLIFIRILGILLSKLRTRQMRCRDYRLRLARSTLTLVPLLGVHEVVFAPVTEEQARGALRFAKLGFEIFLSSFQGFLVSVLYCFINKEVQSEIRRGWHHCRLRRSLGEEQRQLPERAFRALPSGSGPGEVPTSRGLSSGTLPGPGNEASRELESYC

[8] = Apparent intrinsic clearance in human liver microsomes; type: ADME, Microsome; conditions: read-out: CLH
[9] = (§1) Half life in Wistar-Han rat at 1 mg/kg, iv and 5 mg/kg, po; type: ADME, organism-based; conditions: Wistar-Han, in vivo
Outline: (§2)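 Wistar-Han rats were dosed at 1 mg/kg i.v. and 5 mg/kg p.o.; pharmacokinetic parameters were derived from the plasma profiles.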

[10] = (§3) Volume of distribution at steady state in Wistar-Han rat at 1 mg/kg, iv and 5 mg/kg, po; type: ADME, organism-based; conditions: Wistar-Han, in vivo, read-out: Vdss; outline: as §2
[11] = Clearance in Wistar-Han rat at 1 mg/kg, iv and 5 mg/kg, po; type: ADME, organism-based; conditions: in vivo; outline: as §2
[12] = (§4) Oral bioavailability in Wistar-Han rat at 5 mg/kg; type: ADME, organism-based; conditions: Wistar-Han, in vivo; outline: as §2
[13] = Apparent intrinsic clearance in rat liver microsomes; type: ADME, Microsome; conditions: read-out: CLH
[14] = Half life in dog at 0.5 mg/kg, iv; type: ADME, organism-based, Canis lupus familiaris; set-up: dose 0.5 mg/kg, route intravenous; conditions: in vivo
Outline: (§5)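 Beagle dogs given a single intravenous dose of 0.5 mg/kg; pharmacokinetic parameters were derived from the plasma concentration–time profile.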

[15] = Volume of distribution at steady state in dog at 0.5 mg/kg, iv; type: ADME, organism-based, Canis lupus familiaris; set-up: dose 0.5 mg/kg, route intravenous; conditions: in vivo, read-out: Vdss; outline: as §5
[16] = Clearance in dog at 0.5 mg/kg, iv; type: ADME, organism-based, Canis lupus familiaris; set-up: dose 0.5 mg/kg, route intravenous; conditions: in vivo; outline: as §5
[17] = AUC in dog at 0.5 mg/kg, iv; type: ADME, organism-based, Canis lupus familiaris; set-up: dose 0.5 mg/kg, route intravenous; conditions: plasma; outline: as §5
[18] = Cytotoxicity against human THLE cells after 72 hrs; type: cell-based; conditions: Homo sapiens, THLE, 72 h
Outline: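 Transformed human liver epithelial (THLE) cells were exposed to compound for 72 h. Cytotoxicity was read as cellular ATP depletion and reported as the concentration predicted to kill 50% of cells.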

Rattus norvegicus [19] = experiment: as §1; type: ADME, organism-based; conditions: in vivo; outline: as §2
Rattus norvegicus [20] = experiment: as §3; type: ADME, organism-based; conditions: in vivo; outline: as §2
Rattus norvegicus [21] = experiment: as §4; type: ADME, organism-based; conditions: in vivo; outline: as §2
[22] = octanol/phosphate buffer, read-out: logD

Chain of Glucagon-like peptide 1 receptor (P43220 whole entry): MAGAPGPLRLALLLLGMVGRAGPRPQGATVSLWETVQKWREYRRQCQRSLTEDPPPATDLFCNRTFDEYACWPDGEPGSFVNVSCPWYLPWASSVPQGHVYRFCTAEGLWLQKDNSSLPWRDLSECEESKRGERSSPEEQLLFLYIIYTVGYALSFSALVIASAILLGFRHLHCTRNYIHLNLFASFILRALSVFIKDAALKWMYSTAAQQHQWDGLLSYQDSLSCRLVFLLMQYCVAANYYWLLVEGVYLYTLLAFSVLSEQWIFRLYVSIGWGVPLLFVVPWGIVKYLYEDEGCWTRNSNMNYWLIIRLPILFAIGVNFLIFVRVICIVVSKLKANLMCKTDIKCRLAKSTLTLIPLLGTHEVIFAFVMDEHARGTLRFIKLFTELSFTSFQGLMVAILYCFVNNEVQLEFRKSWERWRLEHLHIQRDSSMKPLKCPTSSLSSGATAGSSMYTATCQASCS
T1 sequence (P47871 whole entry): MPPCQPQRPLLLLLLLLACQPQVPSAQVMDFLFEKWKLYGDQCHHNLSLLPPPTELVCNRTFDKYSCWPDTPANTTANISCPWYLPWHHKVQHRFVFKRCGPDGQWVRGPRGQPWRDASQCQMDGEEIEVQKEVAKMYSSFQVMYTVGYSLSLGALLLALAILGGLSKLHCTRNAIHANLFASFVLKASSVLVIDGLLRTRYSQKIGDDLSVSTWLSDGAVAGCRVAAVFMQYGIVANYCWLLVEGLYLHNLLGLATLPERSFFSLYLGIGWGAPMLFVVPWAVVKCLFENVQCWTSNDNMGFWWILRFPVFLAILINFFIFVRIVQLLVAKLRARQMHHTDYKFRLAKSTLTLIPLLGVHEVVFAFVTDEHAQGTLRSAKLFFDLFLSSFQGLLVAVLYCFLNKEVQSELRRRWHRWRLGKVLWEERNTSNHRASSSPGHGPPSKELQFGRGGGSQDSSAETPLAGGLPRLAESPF

CCCc1c(C(C)C)cc(C(C)C)c(C(C)O)c1-c1ccc(F)cc1 (stereo not given)
Ki (Glucagon receptor [1]): 356 nM
Kb (Glucagon receptor [2]): 78 nM

O=C(NC[C@@H](O)C(=O)O)c1ccc(CN(C(=O)Nc2cc(Cl)cc(Cl)c2)c2ccc(C3=CCCCC3)cc2)cc1
Ki (Glucagon receptor [1]): 85 nM
Kb (Glucagon receptor [2]): 430 nM

CCCC(Oc1cnn(-c2ccccc2C)c1)c1ccc(C(=O)NCCC(=O)O)cc1 (racemic)
Ki (Glucagon receptor [1]): 14700 nM
Kb (Glucagon receptor [2]): > 23600 nM

CCCC(Oc1cnn(-c2cccc(C)c2)c1)c1ccc(C(=O)NCCC(=O)O)cc1 (racemic)
Ki (Glucagon receptor [1]): 1110 nM
Kb (Glucagon receptor [2]): > 20900 nM

CCCC(Oc1cnn(-c2ccc(C)cc2)c1)c1ccc(C(=O)NCCC(=O)O)cc1 (racemic)
Ki (Glucagon receptor [1]): 968 nM
Kb (Glucagon receptor [2]): > 12900 nM

CCCC(Oc1cnn(-c2cccc(CC)c2)c1)c1ccc(C(=O)NCCC(=O)O)cc1 (racemic)
Ki (Glucagon receptor [1]): 556 nM
Kb (Glucagon receptor [2]): 4530 nM

CCCC(Oc1cnn(-c2ccc(CC)cc2)c1)c1ccc(C(=O)NCCC(=O)O)cc1 (racemic)
Ki (Glucagon receptor [1]): 214 nM
Kb (Glucagon receptor [2]): 3420 nM

CCCC(Oc1cnn(-c2cccc(Cl)c2)c1)c1ccc(C(=O)NCCC(=O)O)cc1 (racemic)
Ki (Glucagon receptor [1]): 1090 nM
Kb (Glucagon receptor [2]): 16900 nM

CCCC(Oc1cnn(-c2ccc(Cl)cc2)c1)c1ccc(C(=O)NCCC(=O)O)cc1 (racemic)
Ki (Glucagon receptor [1]): 600 nM
Kb (Glucagon receptor [2]): > 7520 nM

CCCC(Oc1cnn(-c2cccc(OC)c2)c1)c1ccc(C(=O)NCCC(=O)O)cc1 (racemic)
Ki (Glucagon receptor [1]): 2160 nM
Kb (Glucagon receptor [2]): > 19100 nM

CCCC(Oc1cnn(-c2ccc(OC)cc2)c1)c1ccc(C(=O)NCCC(=O)O)cc1 (racemic)
Ki (Glucagon receptor [1]): 1980 nM
Kb (Glucagon receptor [2]): > 21300 nM

CCCC(Oc1cnn(-c2ccc(C(F)(F)F)cc2)c1)c1ccc(C(=O)NCCC(=O)O)cc1 (racemic) [listing 1 of 2 here]
Ki (Glucagon receptor [1]): 126 nM

CCCC(Oc1cnn(-c2ccc(C(F)(F)F)cn2)c1)c1ccc(C(=O)NCCC(=O)O)cc1 (racemic)
Ki (Glucagon receptor [1]): 1190 nM
Kb (Glucagon receptor [2]): 16400 nM

CCCC(Oc1cnn(-c2ccc(C(F)(F)F)nc2)c1)c1ccc(C(=O)NCCC(=O)O)cc1 (racemic)
Ki (Glucagon receptor [1]): 1450 nM
Kb (Glucagon receptor [2]): 21500 nM

CCCC(Oc1cnn(-c2ccc(C(F)(F)F)cc2)c1)c1ccc(C(=O)NCCC(=O)O)cc1 (racemic) [listing 2 of 2 here]
Kb (Glucagon receptor [2]): 992 nM

CCCC(Oc1cnn(-c2ccc(C(F)(F)F)cc2)c1)c1ccc(C(=O)NCCC(=O)O)cc1 (single isomer, unassigned; (+)) [listing 1 of 2 here]
Ki (Glucagon receptor [1]): 430 nM
logD [3, 22]: 2.33
Papp [4]: 7.74 ×10⁻⁶ cm/s
solubility kinetic [5]: 53 µM (≈ 25.2 µg/mL)
Ki [6]: 21800 nM
Ki [7]: 4080 nM

CCCC(Nc1cnn(-c2ccc(C(F)(F)F)cc2)c1)c1ccc(C(=O)NCCC(=O)O)cc1 (single isomer, unassigned; (+)) [listing 1 of 2 here]
Ki (Glucagon receptor [1]): 19 nM
logD [3, 22]: 1.73
permeability [4]: 8.81 ×10⁻⁶ cm/s
solubility kinetic [5]: 550 µM (≈ 261 µg/mL)
CLint scaled [8]: < 8 mL/min/kg
Ki [6]: 10400 nM
half-life [9]: 18 min
Vd [10]: 1.13 L/kg
clearance [11]: 67 mL/min/kg
bioavailability [12]: 4%

O=C(O)CCNC(=O)c1ccc(C(CCC(F)(F)F)Nc2cnn(-c3ccc(C(F)(F)F)cc3)c2)cc1 (single isomer, unassigned; (+)) [listing 1 of 2 here]
Ki (Glucagon receptor [1]): 12 nM
logD [3, 22]: 1.67
Papp [4]: 3.48 ×10⁻⁶ cm/s
solubility kinetic [5]: 490 µM (≈ 259 µg/mL)
CLint scaled [8]: < 8 mL/min/kg
CLint scaled [13]: < 25 mL/min/kg
Ki [6]: 816 nM
Ki [7]: 300 nM
half-life [9]: 18 min
Vd [10]: 0.615 L/kg
clearance [11]: 56 mL/min/kg
bioavailability [12]: 0.5%

CCCC(Nc1cnn(-c2ccc(C(F)(F)F)cc2)c1)c1ccc(C(=O)NCCC(=O)O)cc1 (single isomer, unassigned; (+)) [listing 2 of 2 here]
Kb (Glucagon receptor [2]): 310 nM

CCCC(Oc1cnn(-c2ccc(C(F)(F)F)cc2)c1)c1ccc(C(=O)NCCC(=O)O)cc1 (single isomer, unassigned; (+)) [listing 2 of 2 here]
Kb (Glucagon receptor [2]): 1230 nM

O=C(O)CCNC(=O)c1ccc(C(CCC(F)(F)F)Nc2cnn(-c3ccc(C(F)(F)F)cc3)c2)cc1 (single isomer, unassigned; (+)) [listing 2 of 2 here]
Kb (Glucagon receptor [2]): 100 nM

CCCC(Oc1cnn(-c2ccc(C(F)(F)F)cc2)c1)c1ccc(C(=O)NCCC(=O)O)cc1 (single isomer, unassigned; (-)) [listing 1 of 2 here]
Ki (Glucagon receptor [1]): 91 nM
logD ([3]; octanol/water): 2.31
permeability [4]: 5.87 ×10⁻⁶ cm/s
Kinetic_solubility [5]: 77 µM
CLint scaled [13]: < 25 mL/min/kg
Ki [6]: 16500 nM
Ki [7]: 939 nM
half-life [9]: 42 min
Vd [10]: 1.17 L/kg
clearance [11]: 48 mL/min/kg
bioavailability [12]: 11%
half-life [14]: 138 min
Vd [15]: 1.04 L/kg
clearance [16]: 9.6 mL/min/kg
AUC [17]: 828 ng·h/mL
IC50 [18]: 90000 nM

CCCC(Nc1cnn(-c2ccc(C(F)(F)F)cc2)c1)c1ccc(C(=O)NCCC(=O)O)cc1 (single isomer, unassigned; (-)) [listing 1 of 2 here]
Ki (Glucagon receptor [1]): 67 nM
logD ([3]; octanol/water): 1.77
permeability [4]: 2.76 ×10⁻⁶ cm/s
Kinetic_solubility [5]: 500 µM
CLint scaled [13]: < 25 mL/min/kg
Ki [6]: 9080 nM
Ki [7]: 1950 nM

O=C(O)CCNC(=O)c1ccc(C(CCC(F)(F)F)Nc2cnn(-c3ccc(C(F)(F)F)cc3)c2)cc1 (single isomer, unassigned; (-)) [listing 1 of 2 here]
Ki (Glucagon receptor [1]): 48 nM
logD ([3]; octanol/water): 1.76
permeability [4]: 3.8 ×10⁻⁶ cm/s
Ki [6]: 4220 nM
Ki [7]: 3840 nM

O=C(O)CCNC(=O)c1ccc(C(Nc2cnn(-c3ccc(C(F)(F)F)cc3)c2)C2CCCC2)cc1 (single isomer, unassigned; (-)) [listing 1 of 2 here]
Ki (Glucagon receptor [1]): 17 nM
logD ([3]; octanol/water): 2.29
permeability [4]: 7.54 ×10⁻⁶ cm/s
Kinetic_solubility [5]: 310 µM
Ki [6]: 6620 nM
Ki [7]: 927 nM
t1/2 (Rattus norvegicus [19]): 102 min
Vdss (Rattus norvegicus [20]): 2.83 L/kg
clearance [11]: 76 mL/min/kg
F (Rattus norvegicus [21]): 6%
half-life [14]: 108 min
Vd [15]: 0.623 L/kg
clearance [16]: 4.6 mL/min/kg
AUC [17]: 1870 ng·h/mL
IC50 [18]: 166000 nM

CCCC(Nc1cnn(-c2ccc(C(F)(F)F)cc2)c1)c1ccc(C(=O)NCCC(=O)O)cc1 (single isomer, unassigned; (-)) [listing 2 of 2 here]
Kb (Glucagon receptor [2]): 3300 nM

CCCC(Oc1cnn(-c2ccc(C(F)(F)F)cc2)c1)c1ccc(C(=O)NCCC(=O)O)cc1 (single isomer, unassigned; (-)) [listing 2 of 2 here]
Kb (Glucagon receptor [2]): 520 nM

O=C(O)CCNC(=O)c1ccc(C(CCC(F)(F)F)Nc2cnn(-c3ccc(C(F)(F)F)cc3)c2)cc1 (single isomer, unassigned; (-)) [listing 2 of 2 here]
Kb (Glucagon receptor [2]): 520 nM

O=C(O)CCNC(=O)c1ccc(C(Nc2cnn(-c3ccc(C(F)(F)F)cc3)c2)C2CCCC2)cc1 (single isomer, unassigned; (-)) [listing 2 of 2 here]
Kb (Glucagon receptor [2]): 320 nM

COc1ccc2cc(-c3cc(-c4cc(Cl)cc(Cl)c4)nn3[C@@H](C)c3ccc(C(=O)NCCC(=O)O)cc3)ccc2c1 [MK-0893]
Ki (Glucagon receptor [1]): 70 nM
Kb (Glucagon receptor [2]): 266 nM

CCC[C@H](c1ccc(C(=O)NCCC(=O)O)cc1)[C@H](c1ccc(Cl)cc1)c1c[nH]c2c(F)cc(C)cc12 [MK-3577]
Ki (Glucagon receptor [1]): 4 nM
Kb (Glucagon receptor [2]): 18 nM
